# Results pooled from the literature.
# CYP2D6: Cytochrome P450 2D6 (CYP2D6, Homo sapiens, UniProt P10635)
SMILES,target or system,test,test system,conditions,endpoint,value
CC(C)(C)c1nc(-c2cccc(NS(=O)(=O)c3c(F)cccc3F)c2F)c(-c2ccnc(N)n2)s1,WM 266-4,"cell growth or viability, MTT",,"1.6 µg, 48 h",viability,64.6%
CC[C@@H]1CN(C(=O)NCC(F)(F)F)C[C@@H]1c1cnc2cnc3[nH]ccc3n12,,,"beagle dog, plasma","oral, 1 mg/kg, single dose",AUC(0-inf),582 ng·h/mL
Oc1c(-n2ccnn2)cnn1-c1cc(N2CCOCC2)ncn1,,,"female dog, plasma","oral, 1.5 mg/kg",half-life,2.2 h
COc1cc2c3c(n(CCCN4CCOCC4)c(=O)c2cc1OC)-c1cc2c(cc1C3=O)OCO2,,,"female beagle dog, plasma","intravenous, 10 mg/m², infusion",half-life,8 h
Cc1nc(-c2cnc(NC(C)C)n(C)c2=O)ccc1Oc1ccnc(-c2cnn(C)c2)c1,,,"male beagle dog, plasma","oral, 3 mg/kg",AUC(0-t),7030 ng·h/mL
C#C[C@]1(CO)O[C@@H](n2cnc3c(N)nc(F)nc32)C[C@@H]1O,Ca-Ski,"cell growth or viability, MTT",,24 h,CC50,> 50 µg/mL
COC(=O)C1CCN(C(=O)c2cccc(NCc3cnc4nc(N)nc(N)c4n3)c2)CC1,CYP2D6,"enzyme activity, inhibitor, luciferase",,10 µM,inhibition,-11.1%
Cc1ccc(C(CS(=O)(=O)c2ccccc2)=NNC2=NC(=O)C(=NNc3ccc([N+](=O)[O-])cc3)S2)cc1,WM 266-4,"cell growth or viability, MTT",,"1.6 µg, 48 h",viability,50.5%
COCCc1ccc(OCC(O)CNC(C)C)cc1 (stereo not drawn),CYP2D6,,"human, plasma","oral, 100 mg, single dose, healthy volunteers",Cmax,123 ng/mL
Cc1ccc(C(CS(=O)(=O)c2ccccc2)=NN=C2N=C(c3ccc(Br)cc3)CS2)cc1,WM 266-4,"cell growth or viability, MTT",,"1.6 µg, 48 h",viability,55.1%
CCOC(=O)C1CCN(C(=O)c2ccc(N(CC)Cc3cnc4nc(N)nc(N)c4n3)cc2)CC1,CYP2D6,"enzyme activity, inhibitor, luciferase",,10 µM,inhibition,-4.18%
CCn1c(=O)c(-c2cc(NC(=O)Nc3ccccc3)c(F)cc2Br)cc2cnc(NC)cc21,,,"beagle dog, plasma","oral, 5 mg/kg, single dose",AUC(0-inf),4030 ng·h/mL
